Laboratory results taken from ChEMBL document CHEMBL5712888, “Pharmacological targeting of the Wdr5-MLL interaction in C/EBPα N-terminal leukemia” (Nat Chem Biol, 2015).
Calls of active or inactive are those of the source. No cut-off for these calls is given here.

Assays:
K562 = experiment: Antiproliferative activity against human K562 cells assessed as reduction in cell viability after 72 hrs by cell TiterGlo luminescent cell viability assay; type: functional, cell-based
Hepatocyte [1] = experiment: Antiproliferative activity against mouse primary fetal liver cells expressing C/EBP-alpha p30 assessed as reduction in cell viability after 72 hrs by cell TiterGlo luminescent cell viability assay; type: functional, cell-based
Homo sapiens = organism: Homo sapiens; experiment: Binding affinity against WDR5 S91K mutant (unknown origin) at 50 uM by differential scanning fluorimetry
Method in brief: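 Thermal shift of purified recombinant S91K-mutant WDR5 measured by differential scanning fluorimetry, with test compound at 50 μM run alongside a DMSO vehicle control.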

Hepatocyte [2] = experiment: Inhibition of colony formation in mouse primary fetal liver cells expressing C/EBP-alpha p30 at 5 to 20 uM after 7 day by colony formation assay; type: functional, cell-based; conditions: dose 5-20 µM
Method in brief: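 Primary Cebpap30/p30 fetal liver cells, maintained in DMEM/10% FCS with SCF, IL-6 and IL-3, plated at 1×10^4 cells in complete methylcellulose (M3434) with compound at the indicated concentrations; colonies scored 7 days later and normalized to DMSO for each genotype; mean ± SD of triplicate experiments.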

[3] = Toxicity in mouse bone marrow cells assessed as reduction in colony formation at 2.5 to 20 uM after 7 day by CFU assay; type: cell-based; conditions: bone marrow cell, 168 h, dose 2.5-20 µM
Hepatocyte [4] = experiment: Induction of myeloid differentiation in mouse primary fetal liver cells expressing C/EBP-alpha p30 assessed as upregulation of C3ar1 mRNA expression at 20 uM after 3 to 6 days by qRT-PCR analysis; type: functional, cell-based; conditions: time 3-6 day
Method in brief: (§1)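 Cebpap30/p30 cells in culture with 20 μM compound for the indicated periods. Total RNA (300 ng) reverse transcribed with oligo(dT); SYBR qPCR, quantified by 2−ddCt method; mean ± SD of triplicate experiments, t-test.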

Hepatocyte [5] = experiment: Induction of myeloid differentiation in mouse primary fetal liver cells expressing C/EBP-alpha p30 assessed as upregulation of Ccl9 mRNA expression at 20 uM after 3 to 6 days by qRT-PCR analysis; type: functional, cell-based; conditions: time 3-6 day; method in brief: as §1
Hepatocyte [6] = experiment: Induction of myeloid differentiation in mouse primary fetal liver cells expressing C/EBP-alpha p30 assessed as upregulation of Lcn2 mRNA expression at 20 uM after 3 to 6 days by qRT-PCR analysis; type: functional, cell-based; conditions: time 3-6 day; method in brief: as §1
Hepatocyte [7] = experiment: Induction of myeloid differentiation in mouse primary fetal liver cells expressing C/EBP-alpha p30 assessed as upregulation of Lilrb3 mRNA expression at 20 uM after 3 to 6 days by qRT-PCR analysis; type: functional, cell-based; conditions: time 3-6 day; method in brief: as §1
Hepatocyte [8] = experiment: Induction of myeloid differentiation in mouse primary fetal liver cells expressing C/EBP-alpha p30 assessed as upregulation of Lyz2 mRNA expression at 20 uM after 3 to 6 days by qRT-PCR analysis; type: functional, cell-based; conditions: time 3-6 day; method in brief: as §1
[9] = Antiproliferative activity against human acute myeloid leukemic cells harboring N-terminal CEBPA mutation assessed as vaibility at 5 uM after 72 hrs by cell titer glo luminescent cell viability assay relative to control; type: functional, Leukemia cell
Method in brief: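 20,000 viable proliferating cells per well in triplicate, exposed to 5 μM compound or 0.05% DMSO for 72 h (3 days); CellTiter-Glo luminescence, normalized to DMSO for each patient sample; mean ± SD.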

[10] = biological target: Cyclin-dependent kinase 4/cyclin D1 (Homo sapiens) (UniProt P11802+P24385); experiment: Inhibition of CDK4/cycD1 (unknown origin) assessed as remaining activity at 1 uM relative to control; type: protein-complex assay
[11] = biological target: Cyclin-dependent kinase 5/CDK5 activator 1 (Homo sapiens) (UniProt Q00535+Q15078); experiment: Inhibition of CDK5/p35 (unknown origin) assessed as remaining activity at 1 uM relative to control; type: protein-complex assay
Cyclin-dependent kinase 5/CDK5 activator 1 (Homo sapiens), sequence (Q00535 whole entry): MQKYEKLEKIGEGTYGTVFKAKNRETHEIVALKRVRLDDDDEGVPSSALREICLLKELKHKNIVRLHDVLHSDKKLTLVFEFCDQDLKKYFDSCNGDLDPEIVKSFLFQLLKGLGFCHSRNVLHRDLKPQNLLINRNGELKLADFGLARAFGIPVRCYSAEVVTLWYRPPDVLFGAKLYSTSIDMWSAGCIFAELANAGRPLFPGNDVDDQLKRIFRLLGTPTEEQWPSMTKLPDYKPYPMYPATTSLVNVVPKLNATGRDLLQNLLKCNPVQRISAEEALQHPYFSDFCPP
Cyclin-dependent kinase 5/CDK5 activator 1 (Homo sapiens), sequence (Q15078 99-307 partner limits assumed): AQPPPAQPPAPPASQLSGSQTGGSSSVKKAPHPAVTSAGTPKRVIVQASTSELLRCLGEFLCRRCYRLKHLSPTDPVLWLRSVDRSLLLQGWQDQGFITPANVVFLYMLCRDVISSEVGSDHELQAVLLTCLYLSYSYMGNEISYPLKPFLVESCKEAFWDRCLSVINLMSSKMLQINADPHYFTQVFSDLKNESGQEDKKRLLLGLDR

[12] = biological target: CDK9/cyclin T1 (Homo sapiens) (UniProt O60563+P50750); experiment: Inhibition of CDK9/CycT1 (unknown origin) assessed as remaining activity at 1 uM relative to control; type: protein-complex assay
[13] = biological target: T1, Alpha-1A adrenergic receptor (Rattus norvegicus) (UniProt P43140); experiment: Displacement of [3H]prazosin from rat […] brain alpha1 adrenergic receptor assessed as remaining activity at 1 uM after 60 mins by scintillation counting method relative to control; type: tissue-based
T1 sequence (whole entry): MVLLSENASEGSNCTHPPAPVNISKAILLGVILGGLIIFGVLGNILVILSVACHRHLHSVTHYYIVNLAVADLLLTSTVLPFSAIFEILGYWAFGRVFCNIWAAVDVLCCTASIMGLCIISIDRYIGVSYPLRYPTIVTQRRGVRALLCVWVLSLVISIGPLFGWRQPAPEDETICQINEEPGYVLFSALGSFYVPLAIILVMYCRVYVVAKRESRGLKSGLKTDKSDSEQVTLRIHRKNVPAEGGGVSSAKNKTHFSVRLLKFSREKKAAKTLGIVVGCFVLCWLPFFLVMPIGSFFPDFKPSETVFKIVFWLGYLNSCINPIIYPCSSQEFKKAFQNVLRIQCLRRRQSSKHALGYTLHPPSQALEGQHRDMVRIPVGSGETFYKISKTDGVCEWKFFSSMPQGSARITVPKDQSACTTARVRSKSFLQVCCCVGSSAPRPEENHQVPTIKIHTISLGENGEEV

[14] = biological target: Kappa-type opioid receptor (Homo sapiens) (UniProt P41145); experiment: Displacement of [3H]U69593 from human kappa receptor assessed as remaining activity at 1 uM after 60 mins by scintillation counting analysis relative to control
Kappa-type opioid receptor (Homo sapiens), sequence (P41145 whole entry): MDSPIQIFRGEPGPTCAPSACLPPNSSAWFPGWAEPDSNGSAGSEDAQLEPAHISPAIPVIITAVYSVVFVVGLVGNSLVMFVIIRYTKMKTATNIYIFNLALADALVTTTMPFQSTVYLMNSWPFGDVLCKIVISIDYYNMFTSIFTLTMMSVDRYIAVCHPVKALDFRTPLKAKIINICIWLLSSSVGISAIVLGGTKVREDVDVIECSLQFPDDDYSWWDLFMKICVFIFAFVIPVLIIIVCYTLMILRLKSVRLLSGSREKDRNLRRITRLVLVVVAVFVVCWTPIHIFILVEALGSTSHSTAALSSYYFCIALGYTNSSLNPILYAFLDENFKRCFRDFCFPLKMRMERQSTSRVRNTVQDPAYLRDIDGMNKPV

Hepatocyte [15] = experiment: Induction of myeloid differentiation in mouse primary fetal liver cells expressing C/EBP-alpha p30 assessed as upregulation of Mac-1/Gr-1 double positive cells at 20 uM after 6 days by flow cytometry analysis; type: functional, cell-based; conditions: time 6.0 day
Method in brief: (§2)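 Cebpap30/p30 cells left untreated or given 20 μM compound for 6 days. Fc receptors blocked with anti-CD16/CD32, then Mac-1 and Gr-1 staining by flow cytometry, with Mac-1/Gr-1 double-positive cells counted at the indicated time points. Cytospins stained with Kwik-Diff for microscopic morphology.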

Hepatocyte [16] = experiment: Induction of progenitor morphology loss in mouse primary fetal liver cells expressing C/EBP-alpha p30 at 20 uM after 6 days by Cytospin stainig based microscopic analysis; type: functional, cell-based; conditions: time 6.0 day; method in brief: as §2

| Structure (SMILES) | Activity (K562) | Activity (Hepatocyte [1]) | Activity (Homo sapiens) | inhibition (Hepatocyte [2]) | Activity [3] | Activity (Hepatocyte [4]) | Activity (Hepatocyte [5]) | Activity (Hepatocyte [6]) | Activity (Hepatocyte [7]) | Activity (Hepatocyte [8]) | Activity [9] [%] | Activity [10] [%] | Activity [11] [%] | Activity [12] [%] | Activity [13] [%] | Activity [14] [%] | Activity (Hepatocyte [15]) | Activity (Hepatocyte [16]) |
| --- | --- | --- | --- | --- | --- | --- | --- | --- | --- | --- | --- | --- | --- | --- | --- | --- | --- | --- |
| O=C(Nc1cc(-c2cccc(CN3CCOCC3)c2)ccc1N1CCOCC1)c1c[nH]c(=O)cc1C(F)(F)F | inactive | inactive | – | – | – | – | – | – | – | – | – | – | – | – | – | – | – | – |
| CN1CCN(c2ccc(-c3cccc(CN4CCOCC4)c3)cc2NC(=O)c2c[nH]c(=O)cc2C(F)(F)F)CC1 | – | – | inactive | Active | Non-Toxic | Active | Active | Active | Active | Active | 53 | 102 | 102 | 98 | 99 | 102 | Active | Active |
